Experiment [1] is described as follows: Antiproliferative activity against human DND41 cells assessed as inhibition of cell proliferation measured after 72 hrs by real time imaging analysis. The format is functional, cell-based. The settings on record: DND41, 72 h. In short, it runs like this: (§1)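 Suspension cells seeded at 2500–5500 per well into wells already holding compound, seven concentrations from 100 to 6.4 x 10^-3 µM. Incubated at 37°C for 72 h with imaging every 3 h (one field per well, 10x). Growth taken as percent confluence; IC50 derived from area under the curve.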

For a further experiment, the system named is CAPAN-1. Kind of experiment: cells. The format is functional, cell-based. The settings on record: Homo sapiens, CAPAN-1, 72 h.
The test system of the next experiment is MM1.S. Put plainly: cells. Format: functional, cell-based. As to conditions: Homo sapiens, 72 h.
A further experiment has as its system Z-138. Kind of experiment: cells. Format: functional, cell-based. As to conditions: Homo sapiens, Z-138, 72 h.
The test system of a further experiment is TERT-RPE1. Kind of experiment: cells. The format is ADME, cell-based. The settings on record: Homo sapiens, RPE-1, 72 h.
A further experiment concerns HCT-116. Kind of experiment: Antiproliferative activity against human HCT-116 cells assessed as inhibition of cell proliferation measured after 72 hrs by real time imaging analysis. Format: functional, cell-based. The settings on record: HCT-116, 72 h. The method, boiled down: (§2)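 Adherent cells seeded at 500–1500 per well and incubated overnight, then treated at seven concentrations from 100 to 6.4 x 10^-3 µM. Kept at 37°C for 72 h with real-time imaging every 3 h (one field per well, 10x). Growth quantified as percent confluence; IC50 calculated from area under the curve.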

A further experiment has as its system NCI-H460. Put plainly: Antiproliferative activity against human NCI-H460 cells assessed as inhibition of cell proliferation measured after 72 hrs by real time imaging analysis. Format: functional, cell-based. As to conditions: NCI-H460, 72 h. In short, it runs like this: as §2
Another experiment deals with K562. Kind of experiment: Antiproliferative activity against human K562 cells assessed as inhibition of cell proliferation measured after 72 hrs by real time imaging analysis. The format is functional, cell-based. The settings on record: K562, 72 h. In short, it runs like this: as §1
A further experiment relates to HL-60. Put plainly: cells. Format: functional, cell-based. The settings on record: Homo sapiens, HL-60, 72 h.
In the next experiment the test system is Tubulin (Sus scrofa). Put plainly: Inhibition of porcine brain tubulin polymerization in presence of GTP at 30 uM measured every 60 secs for 1 hr by multiplate reader method.
A further experiment concerns HEp-2. Kind of experiment: Inhibition of alpha-tubulin polymerization in human HEp-2 cells assessed as disintegration of microtubule network at 0.3 to 30 uM measured after 3 hrs by DAPI staining based immunoflourescence method relative to vincristine. The format is cell-based. The settings on record: dose 0.3-30 µM. In short, it runs like this:
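HEp-2 cells seeded at 15000 per well and incubated overnight, then exposed 3 h to compound or DMSO carrier. Fixed in 4% PFA and permeabilised. Stained with mouse anti-alpha-tubulin and Alexa Fluor 488 anti-mouse IgG, with DAPI nuclear counterstain. Imaged by confocal microscopy at 63x water immersion. Vincristine and docetaxel served as references.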

A short description of another experiment: cells. Format: ADME, cell-based. The settings on record: Homo sapiens, PBMC, 72 h.

Data on 18 compounds can be found in ChEMBL document CHEMBL4818996, “N-substituted benzimidazole acrylonitriles as in vitro tubulin polymerization inhibitors: Synthesis, biological activity and computational analysis” (Eur J Med Chem, 2021).

The source made the active and inactive calls. The rule behind the calls is not given here.

As to `N#C/C(=C\c1cnc2ccccc2c1)c1nc2ccccc2n1-c1ccccc1`, the half-maximal inhibitory concentration (IC50) came out at 14.1 µM in experiment [1]; 10 µM in the experiment with CAPAN-1; 62.4 µM with MM1.S; 12.6 µM in the experiment with Z-138; 12.2 µM with TERT-RPE1; 12.4 µM in the experiment with HCT-116. Besides, the values for the IC50 in the experiment with NCI-H460, in the experiment with K562 and in the experiment with HL-60 were 13.6 µM, over 100 µM and 15.3 µM, respectively.
Consider `CC(C)Cn1c(C(C#N)=Cc2ccc([N+](=O)[O-])cc2)nc2ccccc21`, for which the half-inhibitory concentration (IC50) in experiment [1] came to 54.6 µM; in the experiment with CAPAN-1 it was 30.3 µM; with MM1.S it was 72.9 µM; in the experiment with Z-138, 45.4 µM; in the experiment on TERT-RPE1, 53.8 µM; with HCT-116, 50.4 µM. Also, the half-inhibitory concentration (IC50) is 14.8 µM in the experiment on NCI-H460, over 100 µM in the experiment on K562 and 33.4 µM with HL-60.
In the case of `CC(=O)O[C@@]12CO[C@@H]1C[C@H](O)[C@@]1(C)C(=O)[C@H](O)C3=C(C)[C@@H](OC(=O)[C@H](O)[C@@H](NC(=O)OC(C)(C)C)c4ccccc4)C[C@@](O)([C@@H](OC(=O)c4ccccc4)[C@H]21)C3(C)C` [DOCETAXEL ANHYDROUS], the IC50 in experiment [1] was 0.0125 µM; in the experiment on CAPAN-1, 0.0088 µM; in the experiment with MM1.S, 0.0118 µM; in the experiment on Z-138, 0.0142 µM; in the experiment with TERT-RPE1, 0.0553 µM; in the experiment with HCT-116 it was 0.0017 µM. The IC50 in the experiment with NCI-H460 amounted to 0.0024 µM; in the experiment with K562, 0.0152 µM; in the experiment on HL-60 it was 0.0072 µM.
For the compound `Cn1c(/C(C#N)=C/c2ccc[nH]2)nc2ccccc21`, the IC50 in [1] is 73.7 µM; with CAPAN-1, 84.4 µM; in the experiment with MM1.S, over 100 µM; with Z-138, over 100 µM; in the experiment on TERT-RPE1, over 100 µM; in the experiment with HCT-116 it was over 100 µM. Also, the IC50 in the experiment with NCI-H460 is 67.9 µM; with K562, over 100 µM; in the experiment with HL-60 it was over 100 µM.
As to `N#C/C(=C\c1cccnc1)c1nc2ccccc2n1-c1ccccc1`, the concentration for half-maximal inhibition (IC50) in experiment [1] was determined as 60.5 µM; with CAPAN-1, 44 µM; in the experiment on MM1.S, 59.5 µM; in the experiment on Z-138, 30.2 µM; with TERT-RPE1 it was 54.4 µM; in the experiment on HCT-116, 50.6 µM. For the same compound, the IC50 in the experiment on NCI-H460 was 45.6 µM; in the experiment with K562, over 100 µM; in the experiment with HL-60 it was 31.3 µM.
Take `Cn1c(/C(C#N)=C/c2cnc3ccccc3c2)nc2ccccc21`: the IC50 was 49.9 µM in experiment [1]; 66.9 µM with CAPAN-1; over 100 µM in the experiment on MM1.S; 45 µM in the experiment on Z-138; 39.4 µM in the experiment with TERT-RPE1; over 100 µM with HCT-116. The figures for the IC50 with NCI-H460, in the experiment with K562 and with HL-60 were 22.4 µM, over 100 µM and 33 µM, respectively.
Take `CN[C@@H]1C[C@H]2O[C@@](C)([C@@H]1OC)n1c3ccccc3c3c4c(c5c6ccccc6n2c5c31)C(=O)NC4` [STAUROSPORINE]: the IC50 in [1] turned out to be 0.016 µM; in the experiment with HCT-116, 0.0281 µM; in the experiment on K562, 0.0768 µM.
With `Cn1c(/C(C#N)=C/c2cccnc2)nc2ccccc21`, the IC50 in [1] is over 100 µM; in the experiment on CAPAN-1, 57.1 µM; in the experiment with MM1.S, over 100 µM; in the experiment on Z-138, over 100 µM; in the experiment on TERT-RPE1, 60.1 µM; in the experiment with HCT-116, 85.1 µM. In addition, the figures for the 50% inhibitory concentration (IC50) with NCI-H460, with K562 and with HL-60 were 59.3 µM, over 100 µM and 58.6 µM, respectively.
Consider `CC(C)Cn1c(C(C#N)=Cc2ccc(N(C)C)cc2)nc2ccccc21`, for which the 50% inhibitory concentration (IC50) in [1] is 0.2 µM; in the experiment with CAPAN-1 it was 0.3 µM; in the experiment with MM1.S, 1.5 µM; with Z-138, 0.4 µM; in the experiment with TERT-RPE1 it was 4.3 µM; in the experiment on HCT-116, 0.6 µM. For the same compound, the concentration for half-maximal inhibition (IC50) was 0.4 µM in the experiment with NCI-H460, 2.1 µM with K562, over 98.8 µM in the experiment “cells” and 0.3 µM in the experiment with HL-60. Also, the inhibition result in the experiment on Tubulin (Sus scrofa) and in the experiment with HEp-2 was “Active” each time.
Consider `N#C/C(=C\c1ccc(Br)cc1)c1nc2ccccc2n1-c1ccccc1`, for which the IC50 in [1] was determined as 12.3 µM; with CAPAN-1, 12.9 µM; in the experiment with MM1.S, 35.7 µM; in the experiment with Z-138, 11 µM; with TERT-RPE1, 22.8 µM; in the experiment with HCT-116 it was 16 µM. The half-maximal inhibitory concentration (IC50) in the experiment with NCI-H460 came out at 12 µM; in the experiment on K562, 39.3 µM; in the experiment with HL-60, 8.6 µM.
As for `N#C/C(=C\c1c[nH]c2ccccc12)c1nc2ccccc2n1-c1ccccc1`, the half-maximal inhibitory concentration (IC50) in experiment [1] turned out to be 10.1 µM; in the experiment with CAPAN-1 it was 5.1 µM; with MM1.S it was 24.8 µM; with Z-138, 12.1 µM; in the experiment with TERT-RPE1, 12.9 µM; in the experiment on HCT-116, 7.1 µM. Besides, the results for the IC50 with NCI-H460, in the experiment with K562 and in the experiment with HL-60 were 5.3 µM, 13.6 µM and 6.7 µM, respectively.
On to `CN(C)c1ccc(/C=C(\C#N)c2nc3ccc(C#N)cc3n2-c2ccccc2)cc1`, for which the IC50 was 55.8 µM in experiment [1]; 3.1 µM in the experiment on CAPAN-1; over 100 µM in the experiment with MM1.S; 17.4 µM in the experiment with Z-138; 27.8 µM in the experiment on TERT-RPE1; 26.8 µM in the experiment on HCT-116. The IC50 with NCI-H460 is 45.7 µM; with K562, over 100 µM; with HL-60 it was 10.9 µM.
With `N#C/C(=C\c1ccc[nH]1)c1nc2ccccc2n1-c1ccccc1`, the 50% inhibitory concentration (IC50) is 41.2 µM in experiment [1]; 14.2 µM with CAPAN-1; over 100 µM in the experiment with MM1.S; 67.5 µM in the experiment with Z-138; 32.4 µM in the experiment with TERT-RPE1; 49.4 µM with HCT-116. For the same compound, the figures for the 50% inhibitory concentration (IC50) in the experiment with NCI-H460, in the experiment on K562 and in the experiment on HL-60 were 27.4 µM, over 100 µM and 42 µM, respectively.
`Cn1c(/C(C#N)=C/c2c[nH]c3ccccc23)nc2ccccc21`: the IC50 was 14.9 µM in experiment [1]; 13.3 µM in the experiment on CAPAN-1; 71 µM in the experiment with MM1.S; 9.9 µM with Z-138; 27.3 µM in the experiment on TERT-RPE1; 29 µM with HCT-116. The IC50 is 12.1 µM with NCI-H460, 37 µM in the experiment on K562 and 13.5 µM with HL-60.
Take `CC(C)Cn1c(/C(C#N)=C/c2ccccc2)nc2ccccc21`: the IC50 came out at 60 µM in [1]; 20.6 µM in the experiment with CAPAN-1; 66.7 µM in the experiment on MM1.S; 40.1 µM in the experiment on Z-138; 44.9 µM in the experiment on TERT-RPE1; 42.4 µM in the experiment with HCT-116. Also, the concentration for half-maximal inhibition (IC50) in the experiment on NCI-H460 came to 26.1 µM; with K562, 53.4 µM; in the experiment with HL-60 it was 29.1 µM.
As to `CN(C)c1ccc(/C=C(\C#N)c2nc3ccc(C#N)cc3n2C)cc1`, the IC50 in experiment [1] is over 100 µM; in the experiment with CAPAN-1 it was 55.9 µM; with MM1.S, over 100 µM; in the experiment with Z-138, 96.5 µM; in the experiment with TERT-RPE1 it was 80.9 µM; with HCT-116, 68.5 µM. In addition, the results for the IC50 in the experiment on NCI-H460, in the experiment with K562 and with HL-60 were over 100 µM, over 100 µM and 68.1 µM, respectively.
Take `CC(C)Cn1c(C(C#N)=Cc2ccc(N(C)C)cc2)nc2ccc(C#N)cc21`: the half-maximal inhibitory concentration (IC50) in experiment [1] is 0.3 µM; with CAPAN-1, 0.2 µM; in the experiment on MM1.S it was 1.3 µM; with Z-138 it was 0.4 µM; with TERT-RPE1, 1.7 µM; in the experiment with HCT-116, 0.4 µM. Also, the 50% inhibitory concentration (IC50) in the experiment with NCI-H460 is 0.6 µM; in the experiment with K562, 1.4 µM; in the experiment “cells”, over 76 µM; in the experiment on HL-60, 0.2 µM. The inhibition result in the experiment on Tubulin (Sus scrofa) and with HEp-2 was “Active” each time.
Consider `Cn1c(/C(C#N)=C/c2ccc(Br)cc2)nc2ccccc21`, for which the IC50 in experiment [1] is 41.3 µM; with CAPAN-1 it was 20.5 µM; in the experiment on MM1.S it was 95.7 µM; in the experiment on Z-138 it was 30.7 µM; with TERT-RPE1 it was 47.3 µM; with HCT-116 it was 52.2 µM. For the same compound, the results for the concentration for half-maximal inhibition (IC50) in the experiment on NCI-H460, with K562 and in the experiment on HL-60 were 32.1 µM, 57.6 µM and 24.3 µM, respectively.

By IC50 is commonly meant the concentration needed to halve the response being measured.
